One molecule from ChEMBL document CHEMBL4825680, “Structure-based discovery of potent and selective small-molecule inhibitors targeting signal transducer and activator of transcription 3 (STAT3)” (Eur J Med Chem, 2021) can be followed below.

Data set [1] is described as follows: Induction of apoptosis in human MDA231-LM2-4175 cells assessed as early apoptotic cells at 1 uM after 48 hrs by Annexin-V-FITC/propidium iodide staining based flow cytometric analysis (reference value: 2.49%). The format is functional.
Data set [2] can be described thus: AUC(0 to infinity) in Sprague-Dawley rat at 10 mg/kg, po measured up to 24 hrs by LC-MS/MS analysis. The format is ADME, organism-based. The following applies: in vivo. Also noted: route oral, dose 10 mg/kg, time <=24. The procedure, abridged:
(§1)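 Male SD rats given a single oral dose of 10 mg/kg in DMSO/0.5% HPMC (5/95, v/v). Blood was drawn at 0.25, 0.5, 1, 2, 4, 8 and 24 h, and plasma was analysed by LC-MS/MS on a BEH phenyl column with a formic acid water/acetonitrile mobile phase.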

For data set [3], the system named is MDA231-LM2-4175. Description: Antitumor activity against human MDA231-LM2-4175 cells xenografted in mouse assessed as reduction in Bcl-xL expression at 5 to 15 mg/kg, iv administered once daily for 20 days by Western blotting analysis. Type of data set: functional, organism-based. The following applies: dose 5-15 mg/kg, time 20.0 day. (Xenograft models place foreign cells or tissue in a host animal.)

Data set [4] has as its system MDA-MB-231. The data set can be described thus: Induction of apoptosis in human MDA-MB-231 cells assessed as viable cells at 3 uM after 48 hrs by Annexin-V-FITC/propidium iodide staining based flow cytometric analysis (reference value: 93.4%). The format is functional. The following applies: read-out: Activity.
For data set [5], the system named is MDA231-LM2-4175. Description: Antitumor activity against human MDA231-LM2-4175 cells xenografted in mouse assessed as reduction in Mcl expression at 5 to 15 mg/kg, iv administered once daily for 20 days by Western blotting analysis. The format is functional, organism-based. The following applies: dose 5-15 mg/kg, time 20.0 day.
Data set [6] concerns the target T1, Signal transducer and activator of transcription 3 (Homo sapiens, UniProt P40763). The data set can be described thus: Inhibition of STAT3 in human MDA-MB-468 cells assessed as downregulation of Mcl-1 expression at 0.3 to 3 uM after 24 hrs by western blot analysis. The following applies: dose 0.3-3 µM. The format is cell-based. The procedure, abridged: (§2)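 TNBC cells given vehicle (0.1% DMSO) or graded compound levels for 24 h, lysed in RIPA with PMSF and phosphatase inhibitors. BCA-quantified lysate (20–50 µg) run on SDS-PAGE, transferred to PVDF, blocked in 5% BSA. Probed overnight at 4 °C for Bcl-xL, Mcl-1 and c-Myc, with β-actin. HRP secondary, ECL detection. Three independent experiments.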
Background: A western blot detects proteins with antibodies after separation by electrophoresis.

Data set [7] deals with T1, Signal transducer and activator of transcription 3. Description: Inhibition of STAT3 in human MDA-MB-231 cells assessed as downregulation of Mcl-1 expression at 0.3 to 3 uM after 24 hrs by western blot analysis. The format is cell-based. The following applies: dose 0.3-3 µM. Summed up: as §2
Data set [8] relates to MDA-MB-231. Description: Induction of apoptosis in human MDA-MB-231 cells assessed as viable cells at 1 uM after 48 hrs by Annexin-V-FITC/propidium iodide staining based flow cytometric analysis (reference value: 93.4%). Type of data set: functional. The following applies: read-out: Activity. A general note: A flow cytometer gives signals particle by particle.
Data set [9] deals with MDA231-LM2-4175. Description: Induction of apoptosis in human MDA231-LM2-4175 cells assessed as increase in PARP cleavage at 1 uM after 48 hrs by Western blot analysis. The format is functional, cell-based. The procedure, abridged: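 Breast cancer cells given vehicle (0.1% DMSO) or compound, then lysed in RIPA buffer with PMSF and phosphatase inhibitors. BCA-quantified lysate (20–50 µg) run on 8 or 12% SDS-PAGE and transferred to PVDF. Blocked in 5% BSA, probed overnight at 4 °C for PARP and cleaved caspase-7, HRP secondary, ECL detection. β-actin as loading control.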

In data set [10] the test system is MDA-MB-231. The data set can be described thus: Inhibition of cell invasion in human MDA-MB-231 cells incubated for 12 hrs by crystal violet staining based transwell assay. The format is functional. The following applies: dose 1-3 µM. Summed up: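 Cells seeded at 1.5×10^4–3×10^4 per well in the upper chamber of 8.0 µm pore Transwell inserts and treated with graded compound for 12 h. Non-invading cells removed with cotton. Invaded cells fixed in 4% paraformaldehyde, stained with crystal violet, photographed and counted. Triplicate.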

Data set [11] deals with T1, Signal transducer and activator of transcription 3. The data set can be described thus: Inhibition of STAT3 in human MDA-MB-231 cells assessed as downregulation of Bcl-xL expression at 0.3 to 3 uM after 24 hrs by western blot analysis. The format is cell-based. The following applies: dose 0.3-3 µM. The procedure, abridged:
as §2

The subject of data set [12] is MDA-MB-231. The data set can be described thus: Induction of apoptosis in human MDA-MB-231 cells assessed as increase in PARP cleavage at 3 uM after 48 hrs by Western blot analysis. The format is functional, cell-based. Summed up:
(§3)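 Cells were treated with vehicle (0.1% DMSO) or compound, then analysed by western blot of RIPA lysates (20–50 μg protein, SDS-PAGE, PVDF) for PARP and cleaved caspase-7, with β-actin as loading control. Three independent experiments.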

Data set [13] deals with MDA-MB-231. The data set can be described thus: Antiproliferative activity against STAT3 knocked down human MDA-MB-231 cells assessed as reduction in cell viability. The format is functional, cell-based. Summed up:
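MDA-MB-231 cells at 60–70% confluence were transfected with STAT3 siRNA or negative-control siRNA using DharmaFECT. Viability was then read by CCK-8.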

The test system of data set [14] is MDA-MB-231. Description: Effect on total STAT3 level in human MDA-MB-231 cells at 0.3 to 3 uM measured after 3 hrs by Western blot analysis. Type of data set: functional, cell-based. The following applies: dose 0.3-3 µM. Summed up: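 Breast cancer cells were treated with vehicle (0.1% DMSO) or compound, then lysed in RIPA with PMSF and phosphatase inhibitors. 20–50 μg protein was run on 8 or 12% SDS-PAGE, blotted to PVDF, blocked in 5% BSA, probed with primary antibodies overnight at 4 °C, then HRP secondaries, with ECL detection.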

The nature of data set [15]: Half life in Sprague-Dawley rat at 10 mg/kg, po measured up to 24 hrs by LC-MS/MS analysis. The format is ADME, organism-based. The following applies: in vivo. The procedure, abridged:
as §1

Data set [16] concerns MDA-MB-468. The data set can be described thus: Induction of apoptosis in human MDA-MB-468 cells assessed as viable cells at 3 uM after 48 hrs by Annexin-V-FITC/propidium iodide staining based flow cytometric analysis (reference value: 95.5%). The format is functional. The following applies: read-out: Activity.
For data set [17], the target named is T1, Signal transducer and activator of transcription 3. Description: Inhibition of STAT3 DNA binding in human MDA-MB-231 cells at 0.3 to 1 uM after 3 hrs by EMSA analysis. Type of data set: cell-based. The following applies: dose 0.3-1 µM. Summed up:
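Cells exposed to vehicle or compound for 3 h. Nuclear extracts prepared and BCA-quantified. Nuclear protein (8–10 µg) incubated with biotinylated STAT3 or STAT5 probe, resolved on 6% native polyacrylamide gel, transferred to nylon membrane and detected with a gel-shift kit.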

Data set [18] can be described thus: Antitumor activity against human MDA231-LM2-4175 cells xenografted in mouse assessed as tumor growth inhibition at 15 mg/kg, iv administered once daily for 20 days. Type of data set: functional. The following applies: MDA231-LM2-4175, iv, 480 h, time 20 day, read-out: TGI.
For data set [19], the system named is MDA-MB-231. Description: Inhibition of colony formation in human MDA-MB-231 cells at 0.3 uM after 10 to 15 days by crystal violet staining based assay. The format is functional, cell-based. The following applies: time 10-15 day. The procedure, abridged:
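Cells seeded at 0.5×10^3–1×10^3 per well; compound added the next day. Medium and compound renewed every 2–3 days. After about 10–15 days, colonies fixed with 4% paraformaldehyde, stained with crystal violet, scanned and quantified by image analysis. Triplicate.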

Data set [20] deals with MDA-MB-231. The data set can be described thus: Antiproliferative activity against human MDA-MB-231 cells. Type of data set: functional, cell-based.
Data set [21] deals with MDA-MB-468. Description: Induction of apoptosis in human MDA-MB-468 cells assessed as increase in PARP cleavage at 1 uM after 48 hrs by Western blot analysis. Type of data set: functional, cell-based. Summed up:
as §3

The source made the active and inactive calls. The rule behind the calls is not given here.

T1 sequence (P40763 whole entry): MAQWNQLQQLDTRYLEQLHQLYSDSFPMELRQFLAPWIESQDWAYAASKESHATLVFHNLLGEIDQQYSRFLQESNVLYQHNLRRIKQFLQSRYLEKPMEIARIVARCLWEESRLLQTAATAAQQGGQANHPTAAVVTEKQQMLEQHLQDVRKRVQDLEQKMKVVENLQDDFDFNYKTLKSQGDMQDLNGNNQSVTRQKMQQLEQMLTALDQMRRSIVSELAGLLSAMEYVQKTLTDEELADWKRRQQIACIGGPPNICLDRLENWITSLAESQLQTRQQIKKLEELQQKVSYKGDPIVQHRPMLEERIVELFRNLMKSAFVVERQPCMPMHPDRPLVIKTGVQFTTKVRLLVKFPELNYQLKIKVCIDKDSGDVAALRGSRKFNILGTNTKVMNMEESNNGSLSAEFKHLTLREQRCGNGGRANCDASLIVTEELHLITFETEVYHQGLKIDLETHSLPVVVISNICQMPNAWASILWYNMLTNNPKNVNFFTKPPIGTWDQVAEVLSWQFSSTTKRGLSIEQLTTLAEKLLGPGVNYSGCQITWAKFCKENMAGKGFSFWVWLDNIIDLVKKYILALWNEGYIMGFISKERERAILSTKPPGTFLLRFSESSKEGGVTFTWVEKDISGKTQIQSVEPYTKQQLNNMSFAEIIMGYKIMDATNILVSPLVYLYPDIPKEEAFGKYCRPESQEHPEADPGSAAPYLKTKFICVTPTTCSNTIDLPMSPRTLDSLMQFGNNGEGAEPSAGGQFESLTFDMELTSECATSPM

Broadly, the AUC(0-inf) is total exposure, with the tail of the curve extrapolated. Low readings indicate less exposure, high ones more exposure. What is called half-life is how long it takes for the measured level to halve. The low end stands for fast loss, the high end for slow loss. By IC50 is commonly meant the midpoint of a concentration-inhibition curve. A low value points to greater potency in that assay. For `O=C(Cc1c(-c2ccccc2)nc2ccccn12)Nc1ccc2c(c1)S(=O)(=O)C=C2`, the Activity in [1] is recorded as 6.17%. The molecule further displayed an area under the curve AUC(0-inf) in [2] of 56.1 ng·h/mL. The result in the data set with MDA231-LM2-4175 [3], in the data set on MDA231-LM2-4175 [5], with MDA231-LM2-4175 [9], in the data set with MDA-MB-231 [12] and in the data set on MDA-MB-468 [21] was Active. For the same molecule, the viability at 3 µM is 73.9% with MDA-MB-231 [4] and 38.6% with MDA-MB-468 [16]. In addition, the inhibition entry (in [6]; in [7]; in data set [11]; in [17]; in the data set on MDA-MB-231 [19]) was “Active” each time. Also, the viability at 1 µM in the data set on MDA-MB-231 [8] was 83.5%. For the same molecule, the inhibition entry with MDA-MB-231 [10] was “Dose-Dependent Effect”. Moreover, the result with MDA-MB-231 [13] and in the data set with MDA-MB-231 [14] was inactive. Further, the half-life in [15] is 87.6 min. The inhibition in vivo at 15 mg/kg in data set [18] stood at 40.2%. For the same molecule, the midpoint of inhibition in the data set with MDA-MB-231 [20], the IC50, lay at 1200 nM.
